Sampled rows, rich in hits. Any-hit rate of the full collection: about 3%.
S1P1 ag-PAM: S1P1 agonists and agonism potentiators, primary screen, cell-based, primary and confirmation screens, CRE-bla reporter. AID 449, 2006. Sphingosine 1-phosphate receptor 1 (Homo sapiens), P21453. S1P1 CRE-bla cells, forskolin, beta-lactamase FRET, potentiator mode; S1P1 agonist co-added at EC20, 2 nM; 100% = saturating reference agonist, 0% = basal. actives 0.57% (n = 56,000). activation, % at 9.5 µM;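 active means activation above a cutoff set at the mean activation of all tested compounds plus 3 SD, cut at about 54% in these data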;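 further: forskolin at 4 µM as EC80 and the EC20 agonist is SEW2871; 100% = SEW2871 at its EC100 plus forskolin at EC80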
Target sequence (P21453 whole entry, looked up): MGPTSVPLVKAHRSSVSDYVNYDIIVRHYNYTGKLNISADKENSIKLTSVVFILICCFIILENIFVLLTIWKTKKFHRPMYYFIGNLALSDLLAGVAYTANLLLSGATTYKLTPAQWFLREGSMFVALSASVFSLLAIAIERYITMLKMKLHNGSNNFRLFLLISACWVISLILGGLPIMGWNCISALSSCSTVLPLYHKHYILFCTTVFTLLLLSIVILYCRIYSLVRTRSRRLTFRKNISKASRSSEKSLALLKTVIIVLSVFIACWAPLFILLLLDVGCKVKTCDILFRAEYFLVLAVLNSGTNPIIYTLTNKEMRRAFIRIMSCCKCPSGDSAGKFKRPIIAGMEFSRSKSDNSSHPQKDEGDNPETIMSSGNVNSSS
HTR1E antagonist: 5-HT1E receptor antagonists, primary screen, cell-based, HTS. inhibition, % at 6 µM. AID 571, 2007. CHO 5-HT1E Ga15 NFAT-bla reporter, FRET, antagonist. actives 0.99% (n = 65,000);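 active means inhibition above a set limit, the mean inhibition across every tested compound plus 3 SD, cut at about 29% in these data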;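 further: signal is the 460 over 535 nm emission ratio of beta-lactamase substrate; 0% = agonist plus DMSO wells and 100% = wells without agonist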
S1P3 agonist: human S1P3 receptor agonists, primary screen, cell-based, primary and confirmation, NFAT-BLA reporter; Sphingosine 1-phosphate receptor 3 (Homo sapiens), Q99500; S1P3 NFAT-BLA reporter cells, agonism, FRET ratio; relative to 1 µM S1P, basal subtracted; activation, % at 4.5 µM; actives 0.1% (n = 60,000);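 active means activation above the screen-wide mean plus 3 SD, cut at about 4.5% in these data, passing the limit was not always enough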
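Benchmarks: high control 1 µM S1P / System: stable CHO line with human S1P3, Gα16, NFAT-BLA reporter / Dosing: single compound concentration, 4.5 µM final / Timing: 4 h compound at 37 °C, 2 h substrate at RT / Measured by: FRET β-lactamase substrate fluorescence, excitation 405 nm, 460/535 nm emission ratio, background-subtracted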
HTR1A agonist: human 5-HT1a receptor agonists, primary screen, cell-based, CHO, Ga15 NFAT-bla reporter | 5-hydroxytryptamine receptor 1A (Homo sapiens), P08908 | actives 0.56% (n = 65,000) | activation, % at 10 µM | CHO 5-HT1a Ga15 NFAT-bla reporter, FRET ratio; 0% basal, 100% maximal reference agonist;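 active means activation above the screen-wide mean activation plus 3 SD, cut at about 19% in these data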;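 further: 0% = DMSO wells and 100% = 5-CT at EC100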
5-HT1A blocker: human 5-HT1a receptor antagonists, primary screen, cell-based, CHO, Ga15 NFAT-bla reporter. 5-hydroxytryptamine receptor 1A (Homo sapiens), P08908. CHO 5-HT1a Ga15 NFAT-bla reporter, antagonist mode. inhibition, % at 10 µM. actives 0.68% (n = 62,000);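 active means inhibition above the mean of all tested compounds plus 3 SD, cut at about 43% in these data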;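 further: receptor stimulated by 5-CT agonist at 100 nM near EC80; beta-lactamase reporter measured by ratiometric fluorescence of a cleavable substrate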
HTR1E agonist: 5-HT1E receptor agonists, primary screen, cell-based, HTS | 5-hydroxytryptamine receptor 1E (Homo sapiens), P28566 | CHO 5-HT1E Ga15 NFAT-bla reporter, FRET; 0% DMSO wells, 100% control agonist wells | activation, % at 6 µM | actives 0.69% (n = 65,000);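 active means activation above a set limit, the screen-wide mean activation plus 3 SD, cut at about 8.5% in these data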;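 further: 100% = positive control agonist at 1 µM giving full maximal response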
The depositor's hits bear a star; x = no result shown.

SMILES | S1P1 ag-PAM | HTR1E antagonist | S1P3 agonist | HTR1A agonist | 5-HT1A blocker | HTR1E agonist
O=C(CS(=O)(=O)Cc1ccccc1)N1CCN(c2cccc(C(F)(F)F)c2)CC1 | -5.2 | -10.8 | -0.7 | -1.5 | -4.0 | 5.2
CCn1c2ccccc2c2cc(Nc3cc(C)nc4ncnn34)ccc21 | -100.2 | 69.6* | -1.3 | -2.0 | 71.7* | 0.3
CC1(C)Cc2ccccc2-c2nnc(SCC(=O)N3CCN(c4ccccc4)CC3)n21 | 5.6 | 6.3 | 0.1 | 1.8 | -8.2 | 0.8
COc1ccccc1Oc1ccc2c(c1)C(=O)N(c1cccc(O)c1)C2=O | 94.1* | 1.8 | -1.9 | -1.2 | 12.6 | 0.9
Cc1nn(-c2ccccc2)c(C)c1NS(=O)(=O)c1ccccc1 | -22.3 | 36.0* | 0.4 | -1.3 | 10.5 | -0.8
Cc1cc(/C=N/n2cnnc2)c(C)n1-c1cc(Cl)ccc1Cl | -6.2 | 39.7* | -0.6 | -4.6 | 51.6* | -0.9
CCCn1c(CN2CCN(c3cccc(Cl)c3)CC2)nc2c1c(=O)n(C)c(=O)n2C | 134.8* | -2.6 | -0.9 | -0.7 | 7.9 | 0.0
COc1ccc(-n2nnnc2-c2cccc(OC)c2)cc1 | -0.8 | 34.6* | -0.3 | -1.9 | 20.1 | -0.8
CCOc1ccc(-c2nc(CSCC(=O)N3CCN(c4cccc(OC)c4)CC3)c(C)o2)cc1 | 69.3* | 18.4 | -0.6 | -1.3 | 3.7 | 4.0
COc1ccc(-c2nnc(SCc3ccccc3F)o2)cc1OC | 42.1 | 29.9* | 1.1 | -1.4 | 9.7 | -0.3
Cc1cccc(-c2nc(CSCC(=O)N3CCN(Cc4ccc5c(c4)OCO5)CC3)c(C)o2)c1 | 57.9* | 6.0 | -0.4 | -1.2 | 12.7 | 0.3
COCC(C)NC(=O)CCS(=O)(=O)c1nc(-c2ccc(OC)cc2)cc(C(F)(F)F)n1 (stereo not given) | 16.2 | 8.2 | -1.0 | 4.3 | 38.9 | 0.1
O=C(Nc1ccc(N2CCN(C(=O)c3ccco3)CC2)c(Cl)c1)c1cc2ccccc2o1 | x | 38.3* | -1.7 | 4.3 | 27.3 | 2.6
O=C(NCc1ccccc1)C1CCCN(C(=O)Nc2ccccc2)C1 (stereo not given) | 2.9 | 12.5 | -0.2 | -0.9 | 5.4 | -0.4
Cn1c(=O)c2ncn(CC(=O)Nc3ccc4oc(-c5cccc6ccccc56)nc4c3)c2n(C)c1=O | -6.5 | 0.6 | -1.0 | -0.6 | -1.4 | -0.4
c1ccc(CSc2nnc(-c3c[nH]c4ccccc34)o2)cc1 | 97.8* | 1.6 | -0.7 | -1.5 | 19.8 | 0.2
COCCn1c(C)cc(C(=O)CSc2nc3ccccc3o2)c1C | 66.0* | -0.6 | 0.0 | 1.1 | -4.6 | 0.3
COC(=O)C1=C(N)Oc2cc(C)n(CCN3CCOCC3)c(=O)c2C1c1cccnc1 (stereo not given) | 14.3 | 1.7 | -0.6 | 8.2 | 15.9 | 0.1
Cc1ccccc1S(=O)(=O)Cc1ccc(C(=O)N2CC(C)CC(C)C2)o1 (stereo not given) | -3.5 | -2.0 | 0.5 | -0.6 | -1.4 | 0.7
C/C=C/COC(=O)c1[nH]c2c(c1C)C(=O)CC(c1ccco1)C2 (stereo not given) | 1.3 | 77.9* | -1.5 | -3.0 | 63.8* | -0.5
COC(=O)c1nn(-c2c(C)n(C)n(-c3ccccc3)c2=O)cc1O | -43.4 | -2.1 | -0.2 | -1.5 | -10.8 | 0.4
COc1ccc(C2CNC(=O)C2)cc1OC1CCCC1 (stereo not given) | -26.0 | 1.9 | -0.9 | -1.3 | x | 0.8
Cc1ccc(Nc2cc(C)nn2-c2nc(C)cc(C)n2)cc1 | -10.7 | 9.0 | -0.8 | -0.7 | 17.1 | 0.7
CC(=O)Nc1cccc(-c2nc3ccc(NC(C)=O)cc3[nH]2)c1 | -2.7 | -5.3 | -0.4 | -1.3 | -0.3 | -0.1

Screening data as filed in PubChem BioAssay.
